# What was measured:
# Enterococcus faecalis = test: Antibacterial activity against Enterococcus faecalis 2347 after 18 to 24 hrs by agar dilution method; type: functional
# How it was run: (§1)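 MICs were determined by agar dilution on test agar. An overnight tryptosoy broth culture was diluted in the same broth to about 10⁶ cells/mL and spotted with an inoculating device onto agar containing serial twofold dilutions of compound. Plates were incubated at 37 °C for 18–20 h, and the MIC was the lowest concentration with no visible growth.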
# Pseudomonas aeruginosa [1] = test: Antibacterial activity against Pseudomonas aeruginosa 5455 after 18 to 24 hrs by agar dilution method; type: functional; how it was run: as §1
# Haemophilus influenzae = test: Antibacterial activity against Haemophilus influenzae 1210 after 18 to 24 hrs by agar dilution method; type: functional; how it was run: as §1
# Enterobacter cloacae [2] = test: Antibacterial activity against Enterobacter cloacae 34 after 18 to 24 hrs by agar dilution method; type: functional; how it was run: as §1
# Klebsiella pneumoniae [3] = test: Antibacterial activity against Klebsiella pneumoniae 523 after 18 to 24 hrs by agar dilution method; type: functional; how it was run: as §1
# Acinetobacter baumannii = test: Antibacterial activity against Acinetobacter baumannii 2289 after 18 to 24 hrs by agar dilution method; type: functional; how it was run: as §1
# Staphylococcus = test: Antibacterial activity against coagulase negative Staphylococcus after 18 to 24 hrs by agar dilution method; type: functional
# How it was run: (§2)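 Agar dilution on test agar holding serial twofold dilutions of compound. Overnight tryptosoy broth cultures were diluted in the same broth to about 10⁶ cells/mL and spotted with an inoculating device. Plates were incubated at 37 °C for 18–20 h.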
# Escherichia coli [4] = test: Antibacterial activity against Escherichia coli 04 after 18 to 24 hrs by agar dilution method; type: functional; how it was run: as §1
# Staphylococcus aureus [5] = test: Antibacterial activity against Staphylococcus aureus 1218 after 18 to 24 hrs by agar dilution method; type: functional; how it was run: as §1
# Streptococcus agalactiae [6] = test: Antibacterial activity against Streptococcus agalactiae 32 after 18 to 24 hrs by agar dilution method; type: functional; how it was run: as §1
# Serratia marcescens [7] = test: Antibacterial activity against Serratia marcescens 3349 after 18 to 24 hrs by agar dilution method; type: functional; how it was run: as §1
# Citrobacter freundii = test: Antibacterial activity against Citrobacter freundii 323 after 18 to 24 hrs by agar dilution method; type: functional; how it was run: as §1
# Streptococcus pyogenes = test: Antibacterial activity against Streptococcus pyogenes 9889 after 18 to 24 hrs by agar dilution method; type: functional; how it was run: as §2
# Streptococcus pneumoniae = test: Antibacterial activity against Streptococcus pneumoniae 0025 after 18 to 24 hrs by agar dilution method; type: functional; how it was run: as §1
# Escherichia coli [8] = test: Antibacterial activity against Escherichia coli TEM after 18 to 24 hrs by agar dilution method; type: functional; how it was run: as §1
# Serratia marcescens [9] = test: Antibacterial activity against Serratia marcescens 6093 after 18 to 24 hrs by agar dilution method; type: functional; how it was run: as §1
# Bacillus subtilis = test: Antibacterial activity against Bacillus subtilis ATCC 6633 after 18 to 24 hrs by agar dilution method; type: functional; how it was run: as §1
# Streptococcus agalactiae [10] = test: Antibacterial activity against Streptococcus agalactiae B after 18 to 24 hrs by agar dilution method; type: functional; how it was run: as §1
# Pseudomonas aeruginosa [11] = test: Antibacterial activity against Pseudomonas aeruginosa 77/2 after 18 to 24 hrs by agar dilution method; type: functional; how it was run: as §1
# Trueperella pyogenes = test: Antibacterial activity against Corynebacterium pyogenes after 18 to 24 hrs by agar dilution method; type: functional; how it was run: as §1
# Pseudomonas aeruginosa [12] = test: Antibacterial activity against Pseudomonas aeruginosa 880/2 after 18 to 24 hrs by agar dilution method; type: functional; how it was run: as §1
# Pasteurella multocida = test: Antibacterial activity against Pasteurella multocida after 18 to 24 hrs by agar dilution method; type: functional; how it was run: as §1
# Micrococcus luteus = test: Antibacterial activity against Micrococcus luteus ATCC 9341 after 18 to 24 hrs by agar dilution method; type: functional; how it was run: as §1
# Salmonella typhi = test: Antibacterial activity against Salmonella typhi after 18 to 24 hrs by agar dilution method; type: functional, Salmonella enterica subsp. enterica serovar Typhi; details: Salmonella enterica
# How it was run: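 Agar dilution on test agar with serial twofold dilutions of compound. Overnight tryptosoy broth cultures diluted in the same broth to about 10⁶ cells/mL, then applied with an inoculating device. Plates incubated at 37 °C for 18–20 h.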
# Klebsiella pneumoniae [13] = test: Antibacterial activity against Klebsiella pneumoniae 477 after 18 to 24 hrs by agar dilution method; type: functional; how it was run: as §1
# Enterobacter cloacae [14] = test: Antibacterial activity against Enterobacter cloacae after 18 to 24 hrs by agar dilution method; type: functional; how it was run: as §1
# [15] = tested on: Corynebacterium diphtheriae; test: Antibacterial activity against Corynebacterium diphtheriae after 18 to 24 hrs by agar dilution method; type: functional; how it was run: as §1
# Staphylococcus aureus [16] = test: Antibacterial activity against Staphylococcus aureus 209P after 18 to 24 hrs by agar dilution method; type: functional; how it was run: as §1
# Proteus mirabilis [17] = test: Antibacterial activity against Proteus mirabilis 112/3 after 18 to 24 hrs by agar dilution method; type: functional; how it was run: as §1
# Burkholderia cepacia = test: Antibacterial activity against Pseudomonas cepacia after 18 to 24 hrs by agar dilution method; type: functional; how it was run: as §1
# Providencia rettgeri [18] = test: Antibacterial activity against Proteus rettgeri 937 after 18 to 24 hrs by agar dilution method; type: functional; how it was run: as §1
# Escherichia coli [19] = test: Antibacterial activity against Escherichia coli 0126 after 18 to 24 hrs by agar dilution method; type: functional; how it was run: as §1
# [20] = Antibacterial activity against Salmonella give after 18 to 24 hrs by agar dilution method; type: functional, Salmonella enterica subsp. enterica serovar Give; details: Salmonella enterica; how it was run: as §1
# [21] = Antibacterial activity against Salmonella oranienburg after 18 to 24 hrs by agar dilution method; type: functional, Salmonella enterica subsp. enterica serovar Oranienburg; details: Salmonella enterica; how it was run: as §1
# Proteus mirabilis [22] = test: Antibacterial activity against Proteus mirabilis 174/3 after 18 to 24 hrs by agar dilution method; type: functional; how it was run: as §1
# Staphylococcus aureus [23] = test: Antibacterial activity against Staphylococcus aureus giorgio after 18 to 24 hrs by agar dilution method; type: functional; how it was run: as §1
# Staphylococcus aureus [24] = test: Antibacterial activity against Staphylococcus aureus 503 after 18 to 24 hrs by agar dilution method; type: functional; how it was run: as §1
# Escherichia coli [25] = test: Antibacterial activity against Escherichia coli 086 after 18 to 24 hrs by agar dilution method; type: functional; how it was run: as §1
# Serratia marcescens [26] = test: Antibacterial activity against Serratia marcescens 370 after 18 to 24 hrs by agar dilution method; type: functional; how it was run: as §1
# Pseudomonas aeruginosa [27] = test: Antibacterial activity against Pseudomonas aeruginosa 110/2 after 18 to 24 hrs by agar dilution method; type: functional; how it was run: as §1
# Enterobacter cloacae [28] = test: Antibacterial activity against Enterobacter cloacae 417 after 18 to 24 hrs by agar dilution method; type: functional; how it was run: as §1
# Providencia rettgeri [29] = test: Antibacterial activity against Proteus rettgeri 936 after 18 to 24 hrs by agar dilution method; type: functional; how it was run: as §1
# Enterococcus durans = test: Antibacterial activity against Streptococcus durans D after 18 to 24 hrs by agar dilution method; type: functional; how it was run: as §1
# Escherichia coli [30] = test: Antibacterial activity against Escherichia coli 0114 after 18 to 24 hrs by agar dilution method; type: functional; how it was run: as §1
# Proteus vulgaris = test: Antibacterial activity against Proteus vulgaris 868 after 18 to 24 hrs by agar dilution method; type: functional; how it was run: as §1
# Escherichia coli [31] = test: Antibacterial activity against Escherichia coli V6311/65 after 18 to 24 hrs by agar dilution method; type: functional; how it was run: as §1
# Serratia marcescens [32] = test: Antibacterial activity against Serratia marcescens 14273 after 18 to 24 hrs by agar dilution method; type: functional; how it was run: as §1
# Pseudomonas aeruginosa [33] = test: Antibacterial activity against Pseudomonas aeruginosa 9027 after 18 to 24 hrs by agar dilution method; type: functional; how it was run: as §1
# Priestia megaterium = test: Antibacterial activity against Bacillus megaterium after 18 to 24 hrs by agar dilution method; type: functional; how it was run: as §1
# Salmonella = test: Antibacterial activity against Salmonella orion after 18 to 24 hrs by agar dilution method; type: functional; how it was run: as §1
# Salmonella typhimurium = test: Antibacterial activity against Salmonella Typhimurium after 18 to 24 hrs by agar dilution method; type: functional, Salmonella enterica subsp. enterica serovar Typhimurium; details: Salmonella enterica; how it was run: as §1
# Escherichia coli [34] = test: Antibacterial activity against Escherichia coli 1507 after 18 to 24 hrs by agar dilution method; type: functional; how it was run: as §1
structure (smiles),measurement,setting,value
C[C@@H](O)C1C(=O)N2C(C(=O)O)=C(S[C@@H]3CN[C@H](CN4CCN(C)S4(=O)=O)C3)[C@H](C)C12 (stereo not given in full),MIC,Enterococcus faecalis,6.25 µg/mL
same,MIC,Pseudomonas aeruginosa [1],3.12 µg/mL
same,MIC,Haemophilus influenzae,6.25 µg/mL
same,MIC,Enterobacter cloacae [2],0.049 µg/mL
same,MIC,Klebsiella pneumoniae [3],0.098 µg/mL
same,MIC,Acinetobacter baumannii,12.5 µg/mL
same,MIC,Staphylococcus,0.098 µg/mL
same,MIC,Escherichia coli [4],0.049 µg/mL
same,MIC,Staphylococcus aureus [5],12.5 µg/mL
same,MIC,Streptococcus agalactiae [6],0.02 µg/mL
same,MIC,Serratia marcescens [7],0.098 µg/mL
same,MIC,Citrobacter freundii,0.049 µg/mL
same,MIC,Streptococcus pyogenes,0.02 µg/mL
same,MIC,Streptococcus pneumoniae,0.02 µg/mL
C[C@@H](O)C1C(=O)N2C(C(=O)O)=C(S[C@@H]3CN[C@H](CN4CC(C)(C)NS4(=O)=O)C3)[C@H](C)C12 (stereo not given in full),MIC,Enterococcus faecalis,6.25 µg/mL
same,MIC,Pseudomonas aeruginosa [1],3.12 µg/mL
same,MIC,Haemophilus influenzae,6.25 µg/mL
same,MIC,Enterobacter cloacae [2],0.098 µg/mL
same,MIC,Klebsiella pneumoniae [3],0.049 µg/mL
same,MIC,Acinetobacter baumannii,12.5 µg/mL
same,MIC,Staphylococcus,0.098 µg/mL
same,MIC,Escherichia coli [4],0.049 µg/mL
same,MIC,Staphylococcus aureus [5],3.12 µg/mL
same,MIC,Streptococcus agalactiae [6],0.02 µg/mL
same,MIC,Serratia marcescens [7],0.049 µg/mL
same,MIC,Citrobacter freundii,0.049 µg/mL
same,MIC,Streptococcus pyogenes,0.01 µg/mL
same,MIC,Streptococcus pneumoniae,0.02 µg/mL
C[C@@H](O)[C@H]1C(=O)N2C(C(=O)O)=C(S[C@@H]3CN[C@H](C(=O)N(C)C)C3)[C@H](C)[C@H]12 [MEROPENEM],MIC,Enterococcus faecalis,12.5 µg/mL
same,MIC,Escherichia coli [8],0.02 µg/mL
same,MIC,Serratia marcescens [9],0.05 µg/mL
same,MIC,Pseudomonas aeruginosa [1],1.56 µg/mL
same,MIC,Bacillus subtilis,0.05 µg/mL
same,MIC,Streptococcus agalactiae [10],0.05 µg/mL
same,MIC,Haemophilus influenzae,3.12 µg/mL
same,MIC,Pseudomonas aeruginosa [11],0.8 µg/mL
same,MIC,Trueperella pyogenes,0.05 µg/mL
same,MIC,Pseudomonas aeruginosa [12],0.2 µg/mL
same,MIC,Pasteurella multocida,0.05 µg/mL
same,MIC,Enterobacter cloacae [2],0.025 µg/mL
same,MIC,Micrococcus luteus,0.05 µg/mL
same,MIC,Salmonella typhi,0.01 µg/mL
same,MIC,Klebsiella pneumoniae [13],0.05 µg/mL
same,MIC,Enterobacter cloacae [14],0.01 µg/mL
same,MIC,Klebsiella pneumoniae [3],0.025 µg/mL
same,MIC,[15],0.02 µg/mL
same,MIC,Staphylococcus aureus [16],0.1 µg/mL
same,MIC,Proteus mirabilis [17],0.1 µg/mL
same,MIC,Burkholderia cepacia,0.4 µg/mL
same,MIC,Providencia rettgeri [18],0.05 µg/mL
same,MIC,Acinetobacter baumannii,12.5 µg/mL
same,MIC,Escherichia coli [19],0.05 µg/mL
same,MIC,[20],0.02 µg/mL
same,MIC,[21],0.05 µg/mL
same,MIC,Staphylococcus,0.098 µg/mL
same,MIC,Proteus mirabilis [22],0.1 µg/mL
same,MIC,Escherichia coli [4],0.049 µg/mL
same,MIC,Staphylococcus aureus [23],0.1 µg/mL
same,MIC,Staphylococcus aureus [24],0.05 µg/mL
same,MIC,Escherichia coli [25],0.05 µg/mL
same,MIC,Staphylococcus aureus [5],6.25 µg/mL
same,MIC,Streptococcus agalactiae [6],0.049 µg/mL
same,MIC,Serratia marcescens [26],0.05 µg/mL
same,MIC,Pseudomonas aeruginosa [27],0.4 µg/mL
same,MIC,Enterobacter cloacae [28],0.01 µg/mL
same,MIC,Providencia rettgeri [29],0.1 µg/mL
same,MIC,Enterococcus durans,0.8 µg/mL
same,MIC,Escherichia coli [30],0.02 µg/mL
same,MIC,Serratia marcescens [7],0.049 µg/mL
same,MIC,Proteus vulgaris,0.1 µg/mL
same,MIC,Escherichia coli [31],0.01 µg/mL
same,MIC,Serratia marcescens [32],0.2 µg/mL
same,MIC,Pseudomonas aeruginosa [33],0.4 µg/mL
same,MIC,Priestia megaterium,0.05 µg/mL
same,MIC,Salmonella,0.1 µg/mL
same,MIC,Citrobacter freundii,0.025 µg/mL
same,MIC,Salmonella typhimurium,0.05 µg/mL
same,MIC,Streptococcus pyogenes,0.013 µg/mL
same,MIC,Streptococcus pneumoniae,0.01 µg/mL
same,MIC,Escherichia coli [34],0.02 µg/mL

# Reference: ChEMBL document CHEMBL1147968, “Novel lbeta-methylcarbapenems having cyclic sulfonamide moieties: synthesis and evaluation of in vitro antibacterial activity” (2007)
